Measured values published in ChEMBL document CHEMBL5543089, “Discovery of a novel, highly potent EZH2 PROTAC degrader for targeting non-canonical oncogenic functions of EZH2” (Eur J Med Chem, 2024).

Target: Histone-arginine methyltransferase CARM1 (Homo sapiens) (UniProt Q86X55)
Test: Inhibition of human PRMT4 assessed as methyltransferase activity using Histone H3 as substrate at 10 uM by radioisotope based MT HotSpot assay relative to control
Outline: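 Radioisotope-based methyltransferase assay (MT HotSpot) run by a contract lab. Compound was tested at 10 μM against a panel of 20 methyltransferases, in duplicate. Values are means ± SD of two replicates.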

Sequence of Histone-arginine methyltransferase CARM1 (Homo sapiens) (Q86X55 whole entry): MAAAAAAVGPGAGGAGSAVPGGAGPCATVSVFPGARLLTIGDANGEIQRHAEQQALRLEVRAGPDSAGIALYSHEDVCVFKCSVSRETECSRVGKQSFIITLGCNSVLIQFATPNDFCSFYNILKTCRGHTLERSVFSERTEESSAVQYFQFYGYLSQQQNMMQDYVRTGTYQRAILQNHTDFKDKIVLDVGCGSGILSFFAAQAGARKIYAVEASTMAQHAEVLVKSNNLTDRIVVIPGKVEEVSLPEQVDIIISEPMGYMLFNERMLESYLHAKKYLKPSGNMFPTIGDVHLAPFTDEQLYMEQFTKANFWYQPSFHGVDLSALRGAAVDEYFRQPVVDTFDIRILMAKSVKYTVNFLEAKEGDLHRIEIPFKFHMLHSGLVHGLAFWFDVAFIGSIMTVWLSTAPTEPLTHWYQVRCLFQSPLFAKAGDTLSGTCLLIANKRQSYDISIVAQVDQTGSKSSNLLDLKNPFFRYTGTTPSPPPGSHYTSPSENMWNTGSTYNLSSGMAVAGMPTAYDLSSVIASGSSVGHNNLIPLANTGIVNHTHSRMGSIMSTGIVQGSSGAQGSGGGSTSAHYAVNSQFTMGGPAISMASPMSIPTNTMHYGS

CCN(c1cc(-c2ccc(CN3CCN(CCC(=O)NCCCCCCCCCCC(=O)N[C@H](C(=O)N4C[C@H](O)C[C@H]4C(=O)NCc4ccc(-c5scnc5C)cc4)C(C)(C)C)CC3)cc2)cc(C(=O)NCc2c(C)cc(C)[nH]c2=O)c1C)C1CCOCC1
inhibition: < 50%
